procasp7 counter = activates human procaspase-7, counter-screen for procaspase-3 activators; recombinant procaspase-7, Ac-DEVD-pNA absorbance 405 nm; D23A/D198A/D206A triple mutant, cannot self-cleave; scale: DMSO 0, 5 µM enzyme 100; 330,000 tested, 0.093% active; activation, % at 8.5 µM;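 active = percent activation above the screen-wide mean plus 3 SD, cut at about 25% in these data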
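buffer or medium = Zinc-free HEPES/NaCl buffer, pH 7.4 | material = Procaspase-7 triple mutant (PC-7 D3A) | input = 2 µM procaspase-7 mutant as dispensed | signal = Epi-absorbance of released pNA at 405 nm, two timepoints | timing = 1 h preincubation, 2 h reaction | replicates = singlicate compound testing | evaluation = % activation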
MsrA act = activators of bovine methionine sulfoxide reductase A; purified bovine MsrA, absorbance read-out; 360,000 tested, 0.3% active; AID 602163; activation, % at 10.6 µM; in the data active = activation above about 7.5%
proCasp3 act = procaspase-3 (human) activation; P42574; recombinant procaspase-3 D3A, Ac-DEVD-pNA absorbance 405 nm; activation, % at 8.5 µM; 330,000 tested, 0.11% active; AID 463141;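 active = activation above the mean of all tested compounds plus 3 SD, cut at about 21% in these data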
Target sequence (P42574 whole entry D9A/D28A/D175A): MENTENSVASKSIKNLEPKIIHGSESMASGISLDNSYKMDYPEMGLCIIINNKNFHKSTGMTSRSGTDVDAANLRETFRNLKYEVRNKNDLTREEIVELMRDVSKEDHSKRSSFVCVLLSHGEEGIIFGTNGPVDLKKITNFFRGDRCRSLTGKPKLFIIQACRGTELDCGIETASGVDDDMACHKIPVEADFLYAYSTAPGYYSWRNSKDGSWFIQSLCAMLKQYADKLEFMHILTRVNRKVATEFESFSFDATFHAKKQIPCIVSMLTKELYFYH
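Assay system – Procaspase-3 D3A mutant · Benchmarks – DMSO low control, extra-enzyme high control · Technique – 405 nm absorbance of p-nitroaniline, reads at 0 and 120 min · Doses – 8.5 µM nominal · Measure – % activation between DMSO and enzyme-spiked controls · Also added – Ac-DEVD-pNA chromogenic peptide substrate · Schedule – 1 h compound preincubation, 2 h substrate hydrolysis at 25 °C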
MsrA inhibitor = bovine MsrA inhibition | purified bovine MsrA, absorbance read-out | inhibition, % at 15.5 µM | 360,000 tested, 0.75% active | AID 651718
Bfl-1 A1 inh = inhibitors of the anti-apoptotic protein A1, read as caspase activation; MEF A1-2A-BIM cells, Caspase-Glo 3/7 luminescence, 3 h; percent of clofoctol response, vehicle zero; caspase activation, % (concentration not given with the values); 330,000 tested, 0.066% active;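 active = over half of replicate activation scores above 10%, or exactly half above 10 with the replicate mean above 10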
MsrA inh confirm = confirmation of bovine MsrA inhibitors | shares compounds with MsrA inhibitor | purified bovine MsrA, absorbance read-out | inhibition, % at 15.5 µM | 2,300 tested, 41% active | AID 651822;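 also: coupled to thioredoxin reductase with NADPH and selenocystamine and DMSO as substrate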
Hits are given with their value; i = inactive; ? = inconclusive; nt = no result given. An excerpt weighted towards active compounds, which were near 1.2% of everything screened. Rule as the data show it, unless noted: active = inhibition above about 4.5%; inactive = the rest.

SMILES	procasp7 counter	MsrA act	proCasp3 act	MsrA inhibitor	Bfl-1 A1 inh	MsrA inh confirm
COc1cc(Br)c(-c2sc(Nc3ccccc3)n[n+]2-c2ccc(F)cc2)cc1OC	i	i	i	i	i	nt
CCN(CC)c1ccc(/C=N/Nc2nn[nH]n2)cc1	i	i	i	6.4	i	i
Cc1ccc(OCc2ccc([N+](=O)[O-])cc2)c([N+](=O)[O-])n1	i	i	i	i	i	nt
Cc1ccc(S(=O)(=O)NC(=O)C2(C)CCN2C(=O)c2cccc(F)c2)nc1 (configuration not stated)	nt	i	nt	i	nt	nt
CCCCc1cc(=O)oc2c(CN(C)C)c(O)c(Cl)cc12	i	i	i	5.0	i	i
COc1c(C)cc(C(O)c2ncc(-c3ccccc3)[nH]2)cc1C (configuration not stated)	nt	i	nt	i	nt	nt
O=C(N/N=C/c1ccnc2ccccc12)c1ccccc1O	nt	i	nt	5.6	i	i
Cc1cc(/C=C(\C#N)C(=O)O)c(C)n1CC1CCCO1 (configuration not stated)	i	i	i	5.2	i	6.2
CN1CCCCC(NC(=O)c2ccccc2)C1=O (configuration not stated)	nt	nt	nt	i	nt	nt
CNc1nc(N)c([N+](=O)[O-])c(NCCO)n1	i	i	i	5.0	i	i
COc1ccc(Nc2nnc(SC(C(=O)Nc3cc(C)ccc3C)c3ccccc3)s2)cc1 (configuration not stated)	i	i	i	i	i	nt
N#C/C(=C\c1cccc(O)c1)C(=O)N1CCCCC1	i	i	i	i	i	nt
O=C(O)c1ccc(N/N=C2/CCCc3ccccc32)cc1	i	i	i	5.8	i	7.0
NS(=O)(=O)c1ccc2nc(NC(=O)c3ccncc3)sc2c1	i	i	i	5.6	?	i
O=C(/C=C/c1ccccc1)/C=C/c1ccccc1	i	i	i	4.9	i	i
S=C1NC2(CCCC2)Nc2ccccc21	i	i	i	9.1	i	8.7
Cc1cc(/C=C(\C#N)C(=O)N2CCCCC2)cc(C)c1O	i	i	i	4.8	i	i
COc1ccc(N2C(=O)c3n[nH]c(C)c3C2c2cccc(C(F)(F)F)c2)cc1 (configuration not stated)	nt	nt	nt	i	nt	nt
NC(=O)c1ccc2nc(NC(=O)c3ccc(N)cc3)sc2c1	nt	i	nt	6.3	nt	i
CCN1C(=O)[C@@H]2[C@@H](c3ccc(SC4CCCCC4)cc3)N3CCC[C@@]3(C(=O)OC)[C@@H]2C1=O	i	i	i	i	i	nt
CCc1ccc(C2CC(c3ccccc3)Nc3nc(N)nn32)cc1 (configuration not stated)	i	i	i	i	i	nt
C/C(=N\NC(=O)c1cccc(C)c1)c1ccc(N2CCOCC2)cc1	i	i	i	5.3	i	i
CCOC(=O)N1CCN(C(=O)c2noc3c2COc2ccccc2-3)CC1	i	i	i	i	i	nt
O=C(Nc1ccc(C(=O)O)cc1)/C(=C\c1ccco1)NC(=O)c1ccccc1	i	i	i	i	i	nt
O=C(Nc1cccc(C(=O)O)c1)/C(=C\c1ccc2c(c1)OCO2)NC(=O)c1ccccc1Cl	i	i	i	5.5	i	i
SMILES	procasp7 counter	MsrA act	proCasp3 act	MsrA inhibitor	Bfl-1 A1 inh	MsrA inh confirm
BrC(/C=C\c1ccccc1)=N/Nc1nc(N2CCOCC2)nc(N2CCOCC2)n1	i	i	i	6.7	i	4.6
O=[N+]([O-])c1ccc(C2CCCC/C2=N/OCc2ccccc2F)c([N+](=O)[O-])c1 (configuration not stated)	i	i	i	9.2	i	6.9
CCCNC(=O)C1(C)CCCN(C(=O)COCc2ccccc2)C1 (configuration not stated)	nt	i	nt	i	nt	nt
COC(=O)C1=C(C)N(C)C(=NCc2ccccc2C(F)(F)F)NC1c1cccc(F)c1 (configuration not stated)	nt	nt	nt	i	nt	nt
COc1ccccc1N/C=C/C(=C(C#N)C#N)N(C)C	i	i	i	5.5	i	i
CCOc1ccc(N(C)S(=O)(=O)c2cc(-c3cc(C)no3)ccc2C(C)C)cc1	i	i	i	10.9	i	12.1
N#CCCn1nc2c(c1N)CCC2	nt	i	nt	i	nt	nt
Cc1ccc(N=Cc2ccc(N(C)C)cc2)cc1	i	i	i	6.5	i	i
COc1ccc2ccccc2c1/C=N\NC(=O)c1cccnc1	i	i	i	i	i	nt
c1ccc2nc(-c3nc4ccccc4[nH]3)ccc2c1	i	i	i	5.0	i	4.7
CCCCCCCCCCCCCCCC[n+]1cccc(C(=O)N(CC)CC)c1	i	i	i	i	i	nt
Cc1nc2ccccc2c(=O)n1/N=C/c1cccs1	i	i	i	i	i	nt
